# From ChEMBL document CHEMBL4477200, “Design, Synthesis, and Preclinical Evaluation of 4-Substituted-5-methyl-furo[2,3-d]pyrimidines as Microtubule Targeting Agents That Are Effective against Multidrug Resistant Cancer Cells” (J Med Chem, 2016)
# pIC50: −log10 of the molar value. Active and inactive are the calls of the source. The rule behind the calls is not given here.
# Tests used:
# Tubulin = Tubulin (Bos taurus, UniProt Q6B856+Q862L2+Q862F3); assay: Inhibition of tubulin assembly in bovine brain […] assessed as reduction in turbidity increase preincubated for 15 mins followed by GTP addition measured for 20 mins by spectrophotometric analysis
# How it was run: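 Purified bovine brain tubulin, 1.0 mg/mL (10 µM), was preincubated 15 min at 30 °C in 0.8 M monosodium glutamate (pH 6.6) with compound and 4% DMSO. Mixtures were chilled and 0.4 mM GTP added. Turbidity was followed for 20 min at 30 °C. IC50 is the concentration halving the turbidity increase, interpolated between tested concentrations.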
# HL-60(TB) = assay: Cytotoxicity against human HL-60(TB) cells assessed as growth inhibition after 48 hrs by SRB assay; assay type: functional; conditions: HL-60, 48 h
# NCI-H226 = assay: Cytotoxicity against human NCI-H226 cells assessed as growth inhibition after 48 hrs by SRB assay; assay type: functional; conditions: NCI-H226, 48 h
# NCI-H23 = assay: Cytotoxicity against human NCI-H23 cells assessed as growth inhibition after 48 hrs by SRB assay; assay type: functional; conditions: NCI-H23, 48 h
# NCI-H322M = assay: Cytotoxicity against human NCI-H322M cells assessed as growth inhibition after 48 hrs by SRB assay; assay type: functional
# NCI-H522 = assay: Cytotoxicity against human NCI-H522 cells assessed as growth inhibition after 48 hrs by SRB assay; assay type: functional; conditions: NCI-H522, 48 h
# HCT-116 = assay: Cytotoxicity against human HCT116 cells assessed as growth inhibition after 48 hrs by SRB assay; assay type: functional; conditions: HCT-116, 48 h
# SF-268 = assay: Cytotoxicity against human SF268 cells assessed as growth inhibition after 48 hrs by SRB assay; assay type: functional; conditions: SF-268, 48 h
# M14 = assay: Cytotoxicity against human M14 cells assessed as growth inhibition after 48 hrs by SRB assay; assay type: functional; conditions: M14, 48 h
# SK-MEL-28 = assay: Cytotoxicity against human SK-MEL-28 cells assessed as growth inhibition after 48 hrs by SRB assay; assay type: functional; conditions: SK-MEL-28, 48 h
# SK-MEL-5 = assay: Cytotoxicity against human SK-MEL-5 cells assessed as growth inhibition after 48 hrs by SRB assay; assay type: functional; conditions: SK-MEL-5, 48 h
# UACC-62 = assay: Cytotoxicity against human UACC62 cells assessed as growth inhibition after 48 hrs by SRB assay; assay type: functional; conditions: UACC-62, 48 h
# IGROV-1 = assay: Cytotoxicity against human IGROV1 cells assessed as growth inhibition after 48 hrs by SRB assay; assay type: functional; conditions: IGROV-1, 48 h
# OVCAR-3 = assay: Cytotoxicity against human OVCAR3 cells assessed as growth inhibition after 48 hrs by SRB assay; assay type: functional; conditions: OVCAR-3, 48 h
# OVCAR-5 = assay: Cytotoxicity against human OVCAR5 cells assessed as growth inhibition after 48 hrs by SRB assay; assay type: functional; conditions: OVCAR-5, 48 h
# OVCAR-8 = assay: Cytotoxicity against human OVCAR8 cells assessed as growth inhibition after 48 hrs by SRB assay; assay type: functional; conditions: OVCAR-8, 48 h
# NCI/ADR-RES = assay: Cytotoxicity against human NCI-ADR-RES cells assessed as growth inhibition after 48 hrs by SRB assay; assay type: functional
# SK-OV-3 [1] = assay: Cytotoxicity against human SKOV3 cells assessed as growth inhibition after 48 hrs by SRB assay; assay type: functional, cell-based; conditions: SK-OV-3, 48 h
# How it was run: (§1)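 SRB assay; IC50 is the mean of three independent experiments, each run in triplicate. Cells were kept at 37 °C under 5% CO2. HeLa and SK-OV-3 lines (parental and MDR1-M6/6) were grown in Basal Medium Eagle with 10% FBS, 1% GlutaMAX and 50 µg/mL gentamycin. HeLa WTβIII was grown in DMEM with 10% FBS.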
# 786-0 = assay: Cytotoxicity against human 786-0 cells assessed as growth inhibition after 48 hrs by SRB assay; assay type: functional; conditions: 786-0, 48 h
# SN12C = assay: Cytotoxicity against human SN12C cells assessed as growth inhibition after 48 hrs by SRB assay; assay type: functional
# UO-31 = assay: Cytotoxicity against human UO31 cells assessed as growth inhibition after 48 hrs by SRB assay; assay type: functional; conditions: UO-31, 48 h
# MCF7 = assay: Cytotoxicity against human MCF7 cells assessed as growth inhibition after 48 hrs by SRB assay; assay type: functional; conditions: MCF7, 48 h
# MDA-MB-231 = assay: Cytotoxicity against human MDA-MB-231 cells assessed as growth inhibition after 48 hrs by SRB assay; assay type: functional; conditions: MDA-MB-231, 48 h
# BT-549 = assay: Cytotoxicity against human BT549 cells assessed as growth inhibition after 48 hrs by SRB assay; assay type: functional; conditions: BT-549, 48 h
# HeLa = assay: Antiproliferative activity against human HeLa cells after 48 hrs by SRB assay; assay type: functional, cell-based; how it was run: as §1
# SK-OV-3 [2] = assay: Relative ratio of IC50 for human SKOV3 cells expressing MDR1-M6/6 to IC50 for human SKOV3 cells; assay type: functional
# How it was run: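 Rr is the IC50 in Pgp-expressing SK-OV-3 MDR1-M6/6 cells divided by the IC50 in parental SK-OV-3 cells. Both IC50s come from the SRB assay, averaging three independent experiments run in triplicate.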
# [3] = system: Tubulin (Rattus norvegicus); assay: Induction of microtubule depolymerization in rat A10 cells at 2 times EC50 incubated for 18 hrs by indirect immunofluorescence analysis
# MDA-MB-435 = assay: Antitumor activity against human MDA-MB-435 cells xenografted in nude mouse assessed as tumor growth inhibition at 60 mg/kg, ip dosed on day 0 to 2 and 50 mg/kg, ip on day 8 relative to control
structure (smiles),measurement,setting,value
COc1ccc(N(C)c2ncnc3occ(C)c23)cc1,IC50,Tubulin,3300 nM
same,GI50,HL-60(TB),< 10 nM
same,GI50,NCI-H226,< 10 nM
same,GI50,NCI-H23,< 10 nM
same,GI50,NCI-H322M,> 100000 nM
same,GI50,NCI-H522,< 10 nM
same,GI50,HCT-116,< 10 nM
same,GI50,SF-268,10.1 nM
same,GI50,M14,< 10 nM
same,GI50,SK-MEL-28,< 10 nM
same,GI50,SK-MEL-5,< 10 nM
same,GI50,UACC-62,29.6 nM
same,GI50,IGROV-1,< 10 nM
same,GI50,OVCAR-3,< 10 nM
same,GI50,OVCAR-5,12.8 nM
same,GI50,OVCAR-8,< 10 nM
same,GI50,NCI/ADR-RES,< 10 nM
same,GI50,SK-OV-3 [1],< 10 nM
same,pIC50,SK-OV-3 [1],8.11
same,GI50,786-0,< 10 nM
same,GI50,SN12C,< 10 nM
same,GI50,UO-31,< 10 nM
same,GI50,MCF7,< 10 nM
same,GI50,MDA-MB-231,< 10 nM
same,GI50,BT-549,59.6 nM
same,pIC50,HeLa,8.02
same,Ratio IC50,SK-OV-3 [2],1.1
same,Activity,[3],Active
same,TGI,MDA-MB-435,Active
